Screening results deposited in PubChem by several laboratories.
Shown are actives, neighbours in structure and some others; about 1.8% of the full set was active somewhere.
MsrA inhibitor: bovine MsrA enzyme inhibitors, primary screen, biochemical, absorbance, HTS | Methionine sulfoxide reductase A (Bos taurus) | purified bovine MsrA, absorbance read-out | inhibition, % at 15.5 µM | 0.75% of 360,000 active | AID 651718, 2012; in the data active means inhibition above about 4.5%
bovine MsrA act: bovine MsrA enzyme activators, primary screen, biochemical, absorbance, HTS; Methionine sulfoxide reductase A (Bos taurus); purified bovine MsrA, absorbance read-out; activation, % at 10.6 µM; 0.3% of 360,000 active; AID 602163, 2012; in the data active means activation above about 7.5%
DAGLB inh: DAGLB lipase inhibitors, primary screen, biochemical, fluorescence, HTS; HEK293T DAGLB membrane lysate, EnzChek fluorogenic substrate; inhibition, % at 5.17 µM; 0.059% of 340,000 active; Diacylglycerol lipase-beta (Homo sapiens), Q8NCG7; in the data active means inhibition above about 34%
Target sequence (Q8NCG7 whole entry, looked up): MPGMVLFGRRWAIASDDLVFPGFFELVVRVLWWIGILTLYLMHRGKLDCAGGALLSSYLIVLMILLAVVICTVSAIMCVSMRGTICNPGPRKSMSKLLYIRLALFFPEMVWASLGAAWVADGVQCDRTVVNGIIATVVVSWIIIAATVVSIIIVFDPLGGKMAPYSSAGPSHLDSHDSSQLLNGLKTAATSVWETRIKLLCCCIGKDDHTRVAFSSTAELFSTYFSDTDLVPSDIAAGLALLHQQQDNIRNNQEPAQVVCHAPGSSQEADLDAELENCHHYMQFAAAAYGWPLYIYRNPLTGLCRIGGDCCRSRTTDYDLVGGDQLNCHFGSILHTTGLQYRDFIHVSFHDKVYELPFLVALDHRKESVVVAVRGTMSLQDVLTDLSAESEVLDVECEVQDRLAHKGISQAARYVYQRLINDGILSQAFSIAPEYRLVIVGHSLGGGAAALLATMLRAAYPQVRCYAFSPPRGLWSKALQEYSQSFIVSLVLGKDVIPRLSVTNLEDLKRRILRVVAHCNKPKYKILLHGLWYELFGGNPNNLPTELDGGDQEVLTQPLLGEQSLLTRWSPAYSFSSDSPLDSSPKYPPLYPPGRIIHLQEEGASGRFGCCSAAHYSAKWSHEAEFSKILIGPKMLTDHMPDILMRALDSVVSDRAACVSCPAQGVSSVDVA
SKN-1 block: suppressors of acrylamide-induced Pgst-4::GFP reporter in worms, primary screen, SKN-1 inhibitor project, whole organism, uHTS, GFP/RFP fluorescence ratio, strain VP596; inhibition, % at 21.8 µM; AID 624304, 2012; 0.49% of 360,000 active; C. elegans VP596 Pgst-4::GFP/RFP ratio, 24 h;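 active means interference check ratio from 0.5 to 1.5 plus GFP to RFP signal ratio inhibition reaching or exceeding a fixed threshold, cut at about 30% in these data, passing the limit was not always enough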
MIN6 prolif: inducers of MIN6 beta-cell proliferation, primary screen, ATP luminescence, uHTS; MIN6 cells proliferation, ATPlite luminescence, 48 h; cells starved in 0.2% serum; 100% = growth in 10% serum; proliferation, % at 10 µM; 0.29% of 330,000 active; AID 2380, 2010;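 active means compounds whose signal lies at least 3.5 SD above the mean of all wells on their plate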
MT1-MMP act inh: blockers of MT1-MMP proenzyme processing, primary screen, HT1080 RFP-PRO-GFP cells, GFP/RFP fluorescence; AID 651647, 2012; 0.061% of 360,000 active; GFP/RFP ratio fluorescence, overnight; percent of plate control window, DMSO zero; GFP/RFP ratio change, % at 20 µM;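 active means GFP/RFP ratio change of at least 30% with cell ATP level not reduced by more than half and red fluorescence within 50% of control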
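Material: RFP-PRO-GFP reporter HT1080 cells. Dosing: single-point 20 µM compound, 1% DMSO. Controls: DMSO and RFP-L50D-GFP cell wells. Timing: cells overnight before dosing, compound overnight, 37 °C, 5% CO2. Measure: GFP/RFP fluorescence ratio.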
MT1-MMP act val: MT1-MMP activation inhibitors, hit retest, confirmation, single concentration, fluorescence, HT1080 RFP-PRO-GFP cells; GFP and RFP fluorescence ratio, overnight; shares compounds with MT1-MMP act inh; inhibition, % at 20 µM; 10% of 200 active;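 active means inhibition of at least 50% in the primary cell screen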
Numbers stand for hits; - = inactive; . = no result shown.

SMILES	MsrA inhibitor	bovine MsrA act	DAGLB inh	SKN-1 block	MIN6 prolif	MT1-MMP act inh	MT1-MMP act val
C[C@H](CO)N1C[C@H](C)[C@@H](CN(C)S(=O)(=O)c2ccc(F)cc2)Oc2ccc(NC(=O)CCN3CCOCC3)cc2C1=O	-	-	-	-	-	32	-
Cc1cc2cc(CNC(=O)c3ccc(S(=O)(=O)N4CCCCC4)cc3)ccc2n1C	-	-	-	62	-	40	-
CCOc1cc(/C=C2\C(=O)N(c3nc(-c4ccc(Br)cc4)cs3)N=C2c2ccccc2)ccc1O	.	-	-	-	-	62.9	-
CN(CCCC(=O)O)c1ccc(N=Nc2ccc([N+](=O)[O-])cc2)cc1	-	-	-	-	-	53.2	-
O=C(/C=C(\c1ccc(Cl)cc1)n1cncn1)c1ccc(Cl)cc1	.	-	-	-	-	31.5	-
COc1cc(N2CCC(O)CC2)ccc1Nc1cc(Nc2ccccc2S(=O)(=O)C(C)C)c2cc[nH]c2n1	-	.	.	.	.	.	.
COC(=O)c1ccc2c(c1)C(C)(C)C(/C=C/c1ccc(OC)c(OC)c1OC)=[N+]2C	-	-	-	46	-	51	-
COc1cccc2[nH]c3c(N4CCCCC4)ncnc3c12	-	-	-	-	-	32	-
Nc1nc(Nc2cccc(F)c2)nc2ccccc12	-	-	-	-	-	34.6	-
CCn1c(=O)c2cc(C(=O)N(C)c3cc(C)ccc3OC)sc2c2ccccc21	-	-	-	-	-	-	.
O=[N+]([O-])c1ccc(N2CCCCC2)s1	-	-	-	-	-	32.2	-
CN1/C(=C/C=C/c2n(C)c3cc([N+](=O)[O-])c([N+](=O)[O-])cc3[n+]2C)C(C)(C)c2ccccc21	-	-	-	57.2	.	96.6	94.3
COc1ccc(C(C)(C)C)cc1N1C(=O)[C@@H]2CSCCS(=O)(=O)N2C1=O	-	.	.	.	.	.	.
C=C1N(C)c2cc([N+](=O)[O-])c(N)cc2C1(C)C	-	-	-	-	-	36.4	-
Cc1cc(NC(=O)CC2Oc3ccccc3NC2=O)ccc1Br (stereo not drawn)	-	-	-	-	-	-	.
COc1ccc(C)cc1N=Nc1ccc(O)c2ncccc12	-	-	-	-	.	30.6	-
Cc1ccc(Cn2nnc3c(=O)[nH]c(C4CCCN(S(=O)(=O)c5ccc(F)cc5)C4)nc32)cc1 (stereo not drawn)	-	-	-	-	-	-	.
Nc1[nH]c(C(=O)c2ccc(Br)cc2)c(-c2ccc3ccccc3c2)c1C(=O)NCCc1c[nH]c2ccccc12	-	.	.	.	.	.	.
COc1cc2c(NCCCCCCO[N+](=O)[O-])ncnc2c(OC)c1OC	-	.	.	.	.	.	.
Cc1cccc[n+]1CC(=O)/C=C1\N(C)c2ccccc2C1(C)C	-	-	-	-	-	41	-
Cc1ccc(C)c(Nc2nc(N)c3ccccc3n2)c1	-	-	-	-	-	31.3	-
CN(C)c1ccc(/C=C(\NC(=O)c2ccccc2)C(=O)NCCCN2CCOCC2)cc1	-	-	-	-	-	-	.
O=S(=O)(O)c1cc(O)c(N=Nc2ccc(O)cc2O)c2ccccc12	-	-	-	-	.	64.4	50.1
COCCN(C(=O)COC(=O)c1cccs1)c1c(N)n(Cc2ccccc2)c(=O)[nH]c1=O	-	-	-	-	-	-	.
COCCN(Cc1ccccc1)C(=S)Nc1ccc(Cl)cc1	-	-	-	-	-	-	.
SMILES	MsrA inhibitor	bovine MsrA act	DAGLB inh	SKN-1 block	MIN6 prolif	MT1-MMP act inh	MT1-MMP act val
Cc1ccsc1C(=O)N(Cc1nnc(-c2ccccc2Cl)o1)C1CC1	-	-	-	-	-	-	.
COc1ccc(Cl)cc1Nc1nc(N)c2ccccc2n1	-	-	-	-	-	-	.
CCc1ccc(Nc2nc(N)nc(CSc3nc4ccccc4s3)n2)cc1	-	-	-	-	-	-	.
COc1ccccc1NC(=S)NCc1ccc2c(c1)cc(C)n2C	-	-	-	-	-	41	-
O=C(O)c1cccc(N2C(=O)c3cc([N+](=O)[O-])cc4cc([N+](=O)[O-])cc(c34)C2=O)c1	-	-	-	-	-	41.9	-
CCOc1cc(N2CCOCC2)c(OCC)cc1NCC(=O)N1CCN(Cc2ccccc2)CC1	-	-	-	-	-	-	.
Cc1cc2ccccc2n1CCNC(=O)c1ccc(Br)o1	-	-	-	37	-	37	-
O=C(CNC(=O)c1ccccc1Cl)Nc1ccncc1	-	-	-	-	-	-	.
CN(CC(=O)Nc1cc([N+](=O)[O-])ccc1Cl)Cc1ccc(Br)cc1	-	-	-	-	-	36	-
COc1cc(/C=C2\C(=O)N(c3ccc(NC(C)=O)cc3)N=C2c2ccccc2)ccc1O	-	-	-	-	-	-	.
COc1ccc(Br)cc1CNc1ccc(O)cc1	-	-	-	-	-	52.4	-
COc1ccc(C=NN(C)C(=O)Nc2cccc(Cl)c2)cc1OC	-	.	.	.	.	.	.
COc1ccc(N2C(=O)c3[nH]nc(-c4ccccc4)c3C2c2ccc(F)cc2)cc1 (stereo not drawn)	-	.	.	.	.	.	.
CCCS(=O)(=O)NCc1ccc2c(c1)cc(C)n2C	-	-	-	53	-	34	-
Cc1[nH]n(-c2ccccc2)c(=O)c1N=Nc1nccs1	-	-	-	-	-	32	-
Cc1ccccc1N1CC(=O)N(c2ccccc2C)CC1=O	-	-	-	-	-	36.2	-
CCN(C)c1cc2c(c3c1ccn3C)C1CCC2C1 (stereo not drawn)	-	-	.	-	.	-	.
C[C@@H]1CN([C@@H](C)CO)C(=O)c2ccccc2-c2ccccc2CO[C@@H]1CN(C)Cc1ccc(Cl)c(Cl)c1	-	.	.	.	.	.	.
COc1ccccc1NC(=O)CSc1nnc2ccc(-c3ccccn3)nn12	-	-	-	-	-	-	.
Cc1c(C(=O)OCC(=O)NCC2CCCO2)oc2ccccc12 (stereo not drawn)	-	-	-	-	-	33	-
Cc1ccc(C(c2sc3ncnn3c2O)N2CCCCC2)cc1 (stereo not drawn)	-	-	-	-	-	-	.
